From ChEMBL document CHEMBL1127432, “Synthesis, in vitro biological stability, and anti-HIV activity of 5-halo-6-alkoxy(or azido)-5,6-dihydro-3'-azido-3'-deoxythymidine diastereomers as potential prodrugs to 3'-azido-3'-deoxythymidine (AZT)” (J Med Chem, 1994) come the findings set out here.

The target in series [1] is Human immunodeficiency virus 1 (Human immunodeficiency virus 1, UniProt Q72547). The series can be described thus: Effective concentration (in vitro anti-HIV activity ) which produces a 50% survival of HIV-1-infected CEM cells relative to uninfected untreated controls; Inactive. Format: functional, cell-based. The note with it: ccrf-cem. The method, boiled down:
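HIV-1-infected CEM (T4 lymphocyte) cells given small amounts of virus, allowing one complete replication cycle to cause cell killing. Read-out: protection from cytolysis (cell survival) relative to uninfected untreated controls. EC50 is the drug concentration giving 50% survival of infected cells. AZT-treated positive control run concurrently under identical conditions. Run through the NCI Developmental Therapeutics Program AIDS antiviral screen.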

The subject of series [2] is CCRF-CEM. The experiment in a line: Inhibitory concentration (cytotoxic activity) which results in a 50% survival of […]. The following applies: Homo sapiens. The format is functional, cell-based. Put shortly: (§1)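 Cytotoxicity run in the NCI AIDS screening program on CEM T4 lymphocytes alongside the anti-HIV test. IC50 = drug concentration giving 50% survival of uninfected untreated control cells. AZT control tested concurrently.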

The nature of series [3]: Therapeutic index of IC50 to EC50. The note with it: read-out: TI. The method, boiled down:
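TI = IC50/EC50, both from the NCI CEM cell screen. IC50 is the drug concentration giving 50% survival of uninfected untreated controls. EC50 is the concentration giving 50% survival of HIV-1-infected cells relative to uninfected untreated controls.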

Series [4] deals with Thymidine phosphorylase (Escherichia coli K-12) (UniProt P07650). The experiment in a line: In vitro percent of phosphorolysis after incubation with Escherichia coli thymidine phosphorylase for 10 min at 37 degree C. The format is functional. Put shortly: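 E. coli thymidine phosphorylase diluted in 10 mM Tris-HCl pH 7.3 with EDTA, plus 100 mM KH2PO4 pH 7.1 (stock), prewarmed to 37 °C. Substrate added, 10 min at 37 °C, stopped with ice-cold methanol, spun. HPLC-UV at 230 nm tracked substrate loss or appearance of base. Thymidine used as control substrate; each run at least twice.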

Series [5] is filed under the species Mus musculus. The series can be described thus: In vitro percent of 3''-azido-3''-deoxythymidine (AZT) formed upon incubation with mouse blood for 10 min at 37 degree C. The format is functional. Put shortly:
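Heparinized mouse blood from cardiac puncture mixed 1:1 by volume with compound (1 mg/mL stock in water). Incubated 10 min at 37 °C, quenched with ice-cold methanol, 10 min on ice, then centrifuged. Supernatant dried under N2 and redissolved in methanol; AZT quantified by HPLC-UV at 230/265 nm.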

Series [6] in a line: Regeneration of the 5,6-Olefinic bond was measured as percent of 3''-azido-3''-deoxythymidine (AZT) formed upon incubation with Glutathione for 30 min at 37 degree C. Format: functional. Put shortly: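 Compound incubated with reduced glutathione at a compound:GSH mole ratio of 1:2 (1:5 for some analogs) in phosphate buffer pH 7.4 at 37 °C, for times up to 24 h. AZT formed quantified by HPLC, UV 230 nm (dihydro compound) and 265 nm (AZT), water:methanol 7:3 eluent.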

Series [7] is filed under the species Mus musculus. The series can be described thus: In vitro percent of 3''-azido-3''-deoxythymidine (AZT) formed upon incubation with mouse liver homogenate for 30 min at 37 degree C. The format is functional. The method, boiled down:
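Livers of three Balb/c mice homogenized in 0.1 M Tris pH 8.2, spun at 49000g for 2 h at 4 °C; supernatant (soluble enzyme fraction) used. Compound (1 mg/mL stock) incubated with the fraction 30 min at 37 °C, mixed with equal volume methanol, centrifuged. Supernatant dried and redissolved; AZT quantified by HPLC, UV 230 and 265 nm.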

Series [8] in a line: Effective concentration in vitro against HIV-1-infected CEM cells relative to uninfected untreated controls. The following applies: ccrf-cem.
The test system of series [9] is CCRF-CEM. The experiment in a line: Inhibitory concentration (cytotoxic activity) which results in a 50% survival of […]; ND=Not determined. The format is functional, cell-based. The note with it: Homo sapiens. The method, boiled down: as §1

As usually defined, the EC50 is the midpoint of the concentration-response curve. A higher EC50 goes with weaker potency. One may read the IC50 as the midpoint of a concentration-inhibition curve. Lower therefore signals higher potency.

Thymidine phosphorylase (Escherichia coli K-12), sequence (P07650 whole entry, looked up): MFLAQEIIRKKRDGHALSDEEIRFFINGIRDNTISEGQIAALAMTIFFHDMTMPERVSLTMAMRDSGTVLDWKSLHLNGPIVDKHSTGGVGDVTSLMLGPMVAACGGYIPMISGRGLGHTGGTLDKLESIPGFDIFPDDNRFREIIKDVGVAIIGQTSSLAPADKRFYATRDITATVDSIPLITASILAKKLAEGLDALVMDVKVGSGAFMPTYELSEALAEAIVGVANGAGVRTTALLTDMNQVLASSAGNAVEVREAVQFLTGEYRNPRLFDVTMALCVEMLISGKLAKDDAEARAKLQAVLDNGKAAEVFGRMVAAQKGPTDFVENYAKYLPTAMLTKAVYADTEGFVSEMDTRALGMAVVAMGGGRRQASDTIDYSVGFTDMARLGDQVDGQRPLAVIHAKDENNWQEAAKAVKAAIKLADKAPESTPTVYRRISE

Turning to `CC(C)O[C@H]1N(C2CC(N=[N+]=[N-])C(CO)O2)C(=O)NC(=O)[C@]1(C)Cl` (some centres not stated), the 50% effective concentration (EC50) entry in [1] is given as “Not Active”. Also, the IC50 in the series on CCRF-CEM [2] was over 200 µM.

For the compound `CC1(Br)C(=O)NC(=O)N([C@H]2C[C@H](N=[N+]=[N-])[C@@H](CO)O2)C1N=[N+]=[N-]` (some centres not stated), the selectivity ratio in [3] is under 1. This compound registered an IC50 in the series with CCRF-CEM [2] of 176 µM.

With `CCO[C@@H]1N(C2CC(N=[N+]=[N-])C(CO)O2)C(=O)NC(=O)[C@@]1(C)Cl` (some centres not stated), the EC50 entry in series [1] is listed as “Not Active”. In the series with CCRF-CEM [2], the IC50 was over 200 µM.

Consider `CO[C@@H]1N(C2CC(N=[N+]=[N-])C(CO)O2)C(=O)NC(=O)[C@@]1(C)Br` (some centres not stated), for which, in [4], the Phosphorolysis was determined as 0%. Further, the figures for the AZT formation (in the series listed under Mus musculus [5]; in [6]; in the series listed under Mus musculus [7]) were 88%, 77% and 44%, respectively. Besides, the selectivity ratio in [3] was determined as 152. Moreover, in the series with CCRF-CEM [2], the IC50 came out at 42.5 µM.

On to `CCO[C@H]1N(C2CC(N=[N+]=[N-])C(CO)O2)C(=O)NC(=O)[C@@]1(C)Cl` (some centres not stated), for which the EC50 result in series [1] is reported as “Not Active”. The same compound came in with a half-maximal inhibitory concentration (IC50) in the series with CCRF-CEM [2] of over 200 µM.

For the compound `CC1(Cl)C(=O)NC(=O)N([C@H]2C[C@H](N=[N+]=[N-])[C@@H](CO)O2)C1N=[N+]=[N-]` (some centres not stated), the selectivity ratio in series [3] was 235. For the same compound, in the series on CCRF-CEM [2], half-maximal inhibition (IC50) was put at 350 µM.

In the case of `Cc1cn([C@H]2C[C@H](N=[N+]=[N-])[C@@H](CO)O2)c(=O)[nH]c1=O` [ZIDOVUDINE], the Phosphorolysis in [4] amounted to 0%. Further, the selectivity ratio in series [3] was over 10000. In series [8], this compound gave an EC50 of 0.003 µM.

On to `CCCCCCCCO[C@H]1N(C2CC(N=[N+]=[N-])C(CO)O2)C(=O)NC(=O)[C@]1(C)Br` (some centres not stated), for which the selectivity ratio in series [3] worked out at 14. Besides, half-maximal inhibition with CCRF-CEM [2] (IC50) was put at 12.4 µM.

The compound `CO[C@@H]1N(C2CC(N=[N+]=[N-])C(CO)O2)C(=O)NC(=O)[C@@]1(C)Cl` (some centres not stated) returned a Phosphorolysis in [4] of 0%. The AZT formation (in the series filed under Mus musculus [5]; in series [6]; in the series filed under Mus musculus [7]) was 0% in each case.

`CCO[C@H]1N(C2CC(N=[N+]=[N-])C(CO)O2)C(=O)NC(=O)[C@]1(C)Br` (some centres not stated) gave a Phosphorolysis in [4] of 0%. This compound also returned an AZT formation in [6] of 100%. Besides, in series [3], the selectivity ratio was 2740. Moreover, the IC50 in the series with CCRF-CEM [2] was 18.5 µM.

For `CO[C@H]1N(C2CC(N=[N+]=[N-])C(CO)O2)C(=O)NC(=O)[C@]1(C)Cl` (some centres not stated), in series [4], the Phosphorolysis came to 0%. The AZT formation (in the series filed under Mus musculus [5]; in [6]; in the series listed under Mus musculus [7]) was 0% throughout.

For `CO[C@H]1N([C@H]2C[C@H](N=[N+]=[N-])[C@@H](CO)O2)C(=O)NC(=O)C1(C)Cl` (some centres not stated), in series [3], the selectivity ratio came out at 155. This compound also showed an IC50 with CCRF-CEM [2] of over 890 µM.

`CCO[C@@H]1N(C2CC(N=[N+]=[N-])C(CO)O2)C(=O)NC(=O)[C@@]1(C)Br` (some centres not stated) came in with a Phosphorolysis in [4] of 0%. In series [6], this compound had an AZT formation of 85%. For the same compound, the selectivity ratio in [3] was 937. Besides, inhibition with CCRF-CEM [2] was half-maximal at 22.2 µM (IC50).

On to `CCCCCCCCCCCCCCCCO[C@H]1N(C2CC(N=[N+]=[N-])C(CO)O2)C(=O)NC(=O)[C@]1(C)Br` (some centres not stated), for which the EC50 entry in series [1] was “Not Active”. The midpoint of inhibition with CCRF-CEM [2], the IC50, lay at 11 µM.

As to `CC(C)O[C@H]1N(C2CC(N=[N+]=[N-])C(CO)O2)C(=O)NC(=O)[C@]1(C)Br` (some centres not stated), the selectivity ratio in series [3] is 35. Also, the concentration for half-maximal inhibition (IC50) in the series with CCRF-CEM [2] was over 200 µM.

In the case of `CCCCCCCCCCCCCCCCO[C@H]1N(C2CC(N=[N+]=[N-])C(CO)O2)C(=O)NC(=O)[C@]1(C)Cl` (some centres not stated), the EC50 result in series [1] is “Not Active”. The same compound gave a half-maximal inhibitory concentration (IC50) in the series on CCRF-CEM [2] of 31 µM.

With `CO[C@H]1N(C2CC(N=[N+]=[N-])C(CO)O2)C(=O)NC(=O)[C@]1(C)I` (some centres not stated), the Phosphorolysis in series [4] is 0%. In addition, the AZT formation in the series listed under Mus musculus [5] is 100%; in [6] it was 100%; in the series filed under Mus musculus [7] it was 79%. In addition, in [3], the selectivity ratio came to 5900. This compound gave an IC50 in the series with CCRF-CEM [2] of 18.7 µM.

`CO[C@H]1N(C2CC(N=[N+]=[N-])C(CO)O2)C(=O)NC(=O)[C@@]1(C)Cl` (some centres not stated) came in with a Phosphorolysis in series [4] of 0%. Besides, the AZT formation (in the series filed under Mus musculus [5]; in series [6]; in the series listed under Mus musculus [7]) was 0% each time.

Compound `CCCCCCCCO[C@H]1N(C2CC(N=[N+]=[N-])C(CO)O2)C(=O)NC(=O)[C@]1(C)Cl` (some centres not stated) registered an IC50 with CCRF-CEM [9] of 37.5 µM. The EC50 result in series [1] is recorded as “Not Active”.

As for `CO[C@@H]1N(C2CC(N=[N+]=[N-])C(CO)O2)C(=O)NC(=O)[C@@]1(C)I` (some centres not stated), the Phosphorolysis in [4] amounted to 0%. Also, the AZT formation in the series listed under Mus musculus [5] stood at 100%; in series [6], 100%; in the series filed under Mus musculus [7], 96%. Further, the selectivity ratio in [3] is 1250. In the series with CCRF-CEM [2], this compound returned an IC50 of 6.42 µM.

Take `CO[C@H]1N(C2CC(N=[N+]=[N-])C(CO)O2)C(=O)NC(=O)[C@]1(C)Br` (some centres not stated): the Phosphorolysis in series [4] was 0%. Besides, the AZT formation is 59% in the series listed under Mus musculus [5], 80% in [6] and 26% in the series filed under Mus musculus [7]. Moreover, the selectivity ratio in [3] is 5260. In addition, the IC50 in the series with CCRF-CEM [2] was determined as 17.2 µM.

`Cc1cn([C@H]2C[C@H](O)[C@@H](CO)O2)c(=O)[nH]c1=O`: in series [4], the Phosphorolysis is 72%.

As for `CCO[C@H]1N(C2CC(N=[N+]=[N-])C(CO)O2)C(=O)NC(=O)[C@]1(C)Cl` (some centres not stated), the IC50 in the series on CCRF-CEM [9] is over 200 µM. For the same compound, the EC50 entry in [1] was “Not Active”.
